An excerpt weighted towards active compounds, which were near 4.8% of everything screened.
PAFAH2 FP inh: inhibitors of human PAFAH2; 0.99% of 340,000 active; recombinant PAFAH2, FP-rhodamine activity probe, fluorescence polarization; inhibition, % at 3.39 µM;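 active = inhibition above the mean over all tested compounds plus 3 SD, cut at about 30% in these data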;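 note: inhibitors block probe labeling of enzyme so polarization drops; 0% = enzyme with DMSO and 100% = wells lacking PAFAH2 protein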
GRIN3A LBD mod: modulators (binders) of human NR3A ligand-binding domain | NR3A LBD differential scanning fluorimetry, Tm shift; 0% = protein alone, 100% = glycine-bound protein | 2.5% of 340,000 active | AID 1259313 | Tm shift relative to glycine control, % at 25 µM;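 active = melting temperature shift of at least 10% of the positive control shift, at one fixed dose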
PAFAH1B3 FP inh: inhibitors of human PAFAH1B3; AID 492972; inhibition, % at 3.39 µM; Q15102; recombinant PAFAH1B3, FP-rhodamine probe, fluorescence polarization; 0.28% of 340,000 active;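 active = inhibition above the screen-wide average of all tested compounds plus 3 SD, cut at about 25% in these data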;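 note: 0% = enzyme with DMSO only and 100% = wells lacking PAFAH1B3 protein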
Target sequence (Q15102 whole entry, looked up): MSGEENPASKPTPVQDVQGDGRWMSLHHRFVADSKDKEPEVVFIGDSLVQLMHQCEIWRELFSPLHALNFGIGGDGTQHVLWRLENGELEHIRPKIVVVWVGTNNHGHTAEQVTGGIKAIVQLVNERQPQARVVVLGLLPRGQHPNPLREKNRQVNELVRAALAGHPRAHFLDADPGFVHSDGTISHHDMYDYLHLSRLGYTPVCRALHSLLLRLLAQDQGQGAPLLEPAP
pPAFAH FP inh: pPAFAH (human) enzyme inhibition. Q13093. recombinant pPAFAH, FP-rhodamine probe fluorescence polarization. inhibition, % at 3.39 µM. 1.5% of 330,000 active. AID 463082;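 active = inhibition above the mean inhibition across the screen plus 3 SD, cut at about 25% in these data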;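 note: inhibitors block binding of the rhodamine activity-based probe so polarization drops; 0% = enzyme with DMSO and 100% = wells lacking pPAFAH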
PAFAH1B2 FP inh: inhibitors of human PAFAH1B2; recombinant PAFAH1B2, FP-rhodamine activity probe, fluorescence polarization; AID 492953; inhibition, % at 3.39 µM; 1.2% of 340,000 active;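 active = inhibition above the mean of all tested compounds plus 3 SD, cut at about 24% in these data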;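 note: 0% = enzyme with DMSO and 100% = wells lacking PAFAH1B2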
UCH37 inh: inhibitors of human deubiquitinating enzyme UCH37. AID 588478. Q9Y5K5. 0.33% of 330,000 active. inhibition, % (test concentration not listed). purified proteasome/UCH37, Ub-AMC cleavage fluorescence;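 active = mean inhibition over replicate wells above about 20%, limit read from the data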;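 note: 0% = compound-free wells with enzyme and 100% = wells lacking proteasome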
Target sequence (Q9Y5K5 whole entry, looked up): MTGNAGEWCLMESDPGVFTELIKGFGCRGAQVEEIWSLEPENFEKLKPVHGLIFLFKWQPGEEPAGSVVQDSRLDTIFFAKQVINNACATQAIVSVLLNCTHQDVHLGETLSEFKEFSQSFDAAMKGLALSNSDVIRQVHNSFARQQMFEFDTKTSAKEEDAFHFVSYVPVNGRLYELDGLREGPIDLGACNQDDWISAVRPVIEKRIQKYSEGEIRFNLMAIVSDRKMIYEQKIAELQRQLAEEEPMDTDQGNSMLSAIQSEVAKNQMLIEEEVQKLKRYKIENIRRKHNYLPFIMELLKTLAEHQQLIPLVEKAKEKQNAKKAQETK
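Schedule: 30 min plus 25 min, room temperature / Material: human UCH37 within purified proteasomes / Technique: AMC fluorescence intensity at 355/460 nm / Buffer or medium: pH 7.4 Tris-HCl (50 mM) with ovalbumin, ATP-MgCl2, DTT / Controls: wells without proteasome as full block, compound-free enzyme plus substrate as uninhibited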
Starred values were filed as active, the others as inactive; · = no result shown.

SMILES | PAFAH2 FP inh | GRIN3A LBD mod | PAFAH1B3 FP inh | pPAFAH FP inh | PAFAH1B2 FP inh | UCH37 inh
CN(C)S(=O)(=O)c1ccc(N2CCCC2)c(C(=O)NCC2COc3ccccc3O2)c1 (centres undefined) | 0.7 | -0.3 | 1.7 | 14.5 | -2.7 | 2.0
N#CC1(C#N)CC(C=O)=C(N)C1(C#N)CC(=O)C12CC3CC(CC(C3)C1)C2 (centres undefined) | 21.2 | 2.4 | -2.1 | 10.8 | 31.1* | 4.2
O=C(COc1ccc(Br)cc1)Nc1ccc(C(=O)Nc2ccccc2C(=O)O)cc1 | -25.7 | 10.6* | -1.2 | 3.0 | -4.1 | ·
CCN(CCNC(=O)C1CCN(S(C)(=O)=O)CC1)c1ccccc1 | 1.7 | -1.0 | 6.2 | -5.4 | -0.5 | 1.9
CCc1ccc(C=NNC(=O)C(=O)NCCCN2CCOCC2)cc1 | · | · | · | · | · | 0.5
O=C(CSc1nnc(-c2n[nH]c3ccccc23)n1-c1ccccc1)Nc1cccc(Cl)c1 | -14.9 | 22.2* | -9.8 | -12.4 | -12.5 | 0.6
CCOC(=O)C(C#N)=NNc1ccccc1C#N | · | · | · | · | · | 11.7
Cc1cc(-c2ccccc2)n[nH]1 | 12.3 | -0.1 | -1.0 | -0.3 | 1.1 | 2.4
COc1ccc(-c2cc(O)cc(O)c2)cc1 | 2.6 | 10.8* | 6.3 | 4.1 | -2.4 | -0.7
Cc1ccc(NC2=C(NC(=O)c3ccccc3)C(=O)c3ccccc3C2=O)cc1Cl | 11.6 | 20.2* | 18.4 | 6.3 | 8.6 | 18.7
O=C(Nc1nc2ccc(F)cc2s1)c1cccc(S(=O)(=O)N2CCc3ccccc32)c1 | -31.0 | 14.3* | -59.5 | 0.3 | -29.9 | -13.3
O=C(COc1ccc(CO)cc1Cl)Nc1ccc(F)cc1 | -0.3 | 1.2 | -4.1 | 1.5 | 2.4 | 1.1
Cc1ccc(OCC(=O)NN=Cc2cn(Cc3ccccc3)c3ccccc23)cc1C | · | · | · | · | · | -0.1
O=C1S/C(=C\C=C\c2ccco2)C(=O)N1c1ccccc1 | 5.9 | -12.8 | -3.4 | 25.8* | -2.9 | ·
COc1ccccc1Cn1c(-c2ccccc2OC)nc2ccccc21 | -3.3 | -2.0 | 0.5 | 27.2* | -1.3 | 6.1
CC(=O)OCC1=C(C(=O)O)N2C(=O)C(NC(=O)c3ccc(COc4cccc(Cl)c4Cl)o3)C2SC1 (centres undefined) | 12.0 | -1.2 | 8.3 | 30.4* | 9.5 | 2.3
Nc1ccc(C(=O)NN=Cc2cn(Cc3ccccc3)c3ccccc23)cc1 | · | · | · | · | · | -11.6
CC1CCCCC1NC(=S)Nc1ccc(SC(F)F)cc1 (centres undefined) | 1.4 | 9.6 | -6.1 | -0.1 | -1.4 | 0.5
COc1ccccc1NC(=O)c1ccc(NC(=O)COC(=O)c2ccc(O)cc2)cc1 | 49.6* | 2.6 | 1.6 | 25.6* | -4.0 | 1.5
C#Cc1cccc(N2C(=O)C3C4C=CC(C3C2=O)C2C(=O)N(c3cccc(C#C)c3)C(=O)C42)c1 (centres undefined) | -11.3 | 13.7* | -8.4 | · | -3.4 | ·
O=C(NN=Cc1ccco1)c1cccc(NC(=O)c2ccccc2Cl)c1 | · | · | · | · | · | 5.3
COc1cccc(/C=C/C(=O)c2ccc(NS(=O)(=O)c3ccc(C)cc3)cc2)c1 | -28.6 | 18.5* | -28.5 | 1.3 | 9.6 | 0.0
CCc1c(C)nc2cc(-c3ccc(Cl)cc3)[nH]n2c1=O | 1.8 | -5.0 | 0.3 | 8.9 | 2.3 | ·
CC(=O)Nc1cc2oc3ccccc3c2cc1[N+](=O)[O-] | · | -0.2 | · | · | · | -0.8
O=C(Cc1csc(N2CCOCC2)n1)NN=Cc1ccc(F)cc1 | · | · | · | · | · | 1.1
SMILES | PAFAH2 FP inh | GRIN3A LBD mod | PAFAH1B3 FP inh | pPAFAH FP inh | PAFAH1B2 FP inh | UCH37 inh
O=c1[nH]c2ccc(S(=O)(=O)Nc3ccc(Cl)cc3)cc2o1 | 6.1 | -2.3 | 9.4 | · | 54.3* | 5.0
Cc1coc2c1C(=O)C(=O)c1c-2ccc2c(C)cccc12 | 51.0* | -10.2 | 18.8 | 56.1* | 20.7 | 1.7
COc1ccc(C)cc1NC(=O)CC(C)=NNC(=O)Cc1cccc2ccccc12 | · | · | · | · | · | 0.5
CCOC(=O)C1=C(C)NC2=C(C(=O)c3ccccc32)C1c1ccc(O)cc1 (centres undefined) | 15.8 | -12.8 | 12.5 | 32.2* | 6.0 | 8.1
COc1ccc(/C=C/C(=O)NC(=S)Nc2cc3oc4ccccc4c3cc2OC)cc1 | -3.7 | -1.0 | -0.2 | -0.7 | 0.6 | ·
O=C(NCCCN1CCOCC1)c1ccc(Sc2ccccc2Cl)c([N+](=O)[O-])c1 | 1.5 | 17.8* | 11.1 | 24.2 | 1.1 | 4.6
O=c1nccc(SCc2ccc(Cl)cc2Cl)[nH]1 | 2.2 | 1.8 | 6.7 | 5.4 | 13.2 | 0.4
Cc1ccc(C(=O)Nc2ncc(C)s2)o1 | -3.7 | 1.7 | 12.6 | 1.5 | 0.2 | 3.3
COc1ccccc1NC(=O)c1ccccc1NC(=O)c1ccccn1 | 1.4 | 0.2 | -1.6 | · | 1.5 | -11.0
Cc1cccc2c(=O)cc(C)n(Cc3ccccc3)c12 | -1.9 | 12.5* | 9.2 | 12.9 | 5.0 | 0.1
O=C(NN=Cc1cc(Cl)ccc1O)c1ccncc1 | · | · | · | · | · | 2.5
CCCn1c(O)c(/C=C2\C=NN=C2c2ccccc2)sc1=S | -0.8 | 15.8* | 5.6 | 8.0 | 3.8 | 7.5
Cc1cc(C)c(S(=O)(=O)/N=C2/C=C(Sc3ncn[nH]3)C(=O)c3ccccc32)cc1C | 47.4* | -28.1 | 48.6* | 10.1 | 71.8* | ·
CC(C)(C)c1ccc2c(c1)OC(C(=O)N/N=C/c1ccc([N+](=O)[O-])o1)CO2 (centres undefined) | · | -4.0 | · | 28.2* | · | ·
CCOc1ccc(N2C(=O)CC(N3CCC(NC(=O)Nc4ccccc4)CC3)C2=O)cc1 (centres undefined) | -6.1 | 13.6* | 5.9 | 0.1 | 4.8 | 5.6
CCCCC[C@@H]1C=C(C(=O)O)[C@H](c2ccc(Cl)c(Cl)c2)N1S(=O)(=O)c1ccc(C)cc1 | 8.0 | -3.4 | -2.6 | 0.7 | 28.6* | 5.5
Cc1nn(C)c(Oc2ccccc2)c1CCNS(=O)(=O)c1ccc(Cl)cc1 | 20.8 | 0.3 | 2.6 | 11.0 | 24.8* | 3.9
O=C(NNC(=S)NC(=O)c1ccco1)c1ccc(NC(=O)c2ccccc2)cc1 | -1.0 | -0.3 | 8.8 | -3.0 | -3.6 | 1.9
O=S(=O)(c1ccc2c(c1)CCCN2)N1CCCC1 | -0.9 | 1.7 | -0.8 | -1.7 | 6.8 | 2.4
CC(NC(=O)COC(=O)C1=COCCO1)C12CC3CC(CC(C3)C1)C2 (centres undefined) | 51.9* | -2.1 | -6.3 | 4.3 | 24.8* | 2.5
O=C(Nc1ccc(S(=O)(=O)Nc2nccs2)cc1)c1nn(-c2ccccc2)ccc1=O | 23.9 | -4.1 | 9.2 | 25.4* | 10.7 | 11.8
Cc1ccccc1C=NNC(=O)Cn1cnc([N+](=O)[O-])n1 | · | · | · | · | · | 1.4
Oc1c(Cl)cc(Cl)cc1C=Nc1ccc(N2CCOCC2)cc1 | -4.6 | 2.1 | 6.5 | 13.2 | 4.8 | 1.4
CSc1ccc(/C=C/C(=O)Nc2ccccc2)cc1 | 6.7 | 20.6* | 12.8 | -0.9 | 1.1 | -0.4
O=C(Nc1cc(Cl)cc(Cl)c1)C(c1ccccc1)N1CCCCC1 (centres undefined) | -0.9 | -7.7 | 9.8 | -14.8 | -0.8 | 2.0
Cc1csc(NC(=O)Cc2c(F)cccc2Cl)n1 | 1.5 | -0.7 | 10.4 | -0.9 | 4.1 | ·
O=C(Nc1ccc(S(=O)(=O)Nc2cnc3ccccc3n2)cc1)c1ccc(Cl)cc1Cl | · | 5.5 | · | 1.1 | · | -13.2
O=C(/C=C/c1ccc(Cl)cc1)NC(=S)Nc1ccc(NC(=O)c2ccco2)cc1 | -87.1 | 34.5* | -76.7 | -17.0 | -25.1 | 2.0

Source: PubChem BioAssay (several laboratories)
